The record followed here is ChEMBL document CHEMBL4038350 (J Med Chem, 2017).

As a reminder, the EC50 is the concentration at which the effect is half-maximal.

What all share (type): functional, cell-based
The target in test [1] is T1, Melanocortin receptor 4 (Mus musculus, UniProt P56450). The test is described as follows: Agonist activity at mouse melanocortin receptor 4 expressed in HEK293 cells assessed as increase in cAMP accumulation after 2 hrs by AlphaScreen assay.
For test [2], the target named is Melanocyte-stimulating hormone receptor (Mus musculus) (UniProt Q01727). The test is described as follows: Agonist activity at mouse melanocortin receptor 1 expressed in HEK293 cells assessed as increase in cAMP accumulation at 100 uM after 2 hrs by AlphaScreen assay relative to control. The method in brief:
(§1)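 Cyclic peptides were dissolved in DMSO. Receptor-expressing HEK293 cells in IBMX-containing stimulation buffer (pH 7.4) were stimulated for 2 h at room temperature. cAMP was then detected by competitive AlphaScreen after a 2 h lysis/bead step. […] Values come from at least three independent experiments.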
Background: Cyclic AMP is a second messenger, typically raised through Gs and lowered through Gi signalling.

For test [3], the target named is T2, Melanocortin receptor 3 (Mus musculus, UniProt P33033). In words: Antagonist activity at mouse melanocortin receptor 3 expressed in HEK293 cells assessed as inhibition of NDP-MSH-induced cAMP accumulation after 2 hrs by AlphaScreen assay. To be noted: read-out: pA2 (converted).
The target of test [4] is Melanocortin receptor 5 (Mus musculus) (UniProt P41149). The test is described as follows: Inverse agonist activity at mouse melanocortin receptor 5 expressed in HEK293 cells assessed as decrease in cAMP accumulation at 100 uM after 2 hrs by AlphaScreen assay relative to control. Set-up: scale not given: the % may be the effect or the level left. The procedure, abridged: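 Each replicate was normalized to its own signal at 10−10 M (basal). Where no plateau appeared, inverse agonism was reported as percent decrease from basal at 100 μM. Values are from three independent experiments.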

Test [5] concerns the target T2, Melanocortin receptor 3. In words: Agonist activity at mouse melanocortin receptor 3 expressed in HEK293 cells assessed as increase in cAMP accumulation after 2 hrs by AlphaScreen assay.
Test [6] concerns the target T1, Melanocortin receptor 4. The test is described as follows: Antagonist activity at mouse melanocortin receptor 4 expressed in HEK293 cells assessed as inhibition of NDP-MSH-induced cAMP accumulation after 2 hrs by AlphaScreen assay. The note with it: read-out: pA2 (converted).
For test [7], the target named is Melanocortin receptor 5 (Mus musculus, UniProt P41149). In words: Agonist activity at mouse melanocortin receptor 5 expressed in HEK293 cells assessed as increase in cAMP accumulation after 2 hrs by AlphaScreen assay. The procedure, abridged:
(§2)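 Donor beads and biotin-cAMP in lysis buffer followed for 2 h. The AlphaScreen signal was read. EC50 came from nonlinear least-squares fits, duplicates, at least three independent experiments.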

Test [8] concerns the target Melanocyte-stimulating hormone receptor (Mus musculus, UniProt Q01727). The test is described as follows: Agonist activity at mouse melanocortin receptor 1 expressed in HEK293 cells assessed as increase in cAMP accumulation after 2 hrs by AlphaScreen assay. The procedure, abridged:
as §2

Test [9] deals with Melanocortin receptor 5 (Mus musculus) (UniProt P41149). The test is described as follows: Inverse agonist activity at mouse melanocortin receptor 5 expressed in HEK293 cells assessed as decrease in cAMP accumulation at 110 nM after 2 hrs by AlphaScreen assay relative to control. Set-up: scale not given: the % may be the effect or the level left. The procedure, abridged:
(§3)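 In mouse MC5R-HEK293 cells, cAMP was measured by AlphaScreen after 2 h peptide exposure (10−4 to 10−13 M) at room temperature. Each replicate was normalized to its signal at 10−10 M. For sigmoidal curves, percent inverse agonism was the change from basal to the high-concentration plateau. Apparent potency was taken as the curve inflection point. Three independent experiments were run.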

The target is the same in test [10]. In words: Inverse agonist activity at mouse melanocortin receptor 5 expressed in HEK293 cells assessed as decrease in cAMP accumulation at 10 nM after 2 hrs by AlphaScreen assay relative to control. Set-up: scale not given: the % may be the effect or the level left. The procedure, abridged: as §3
For test [11] the target is unchanged. In words: Inverse agonist activity at mouse melanocortin receptor 5 expressed in HEK293 cells assessed as decrease in cAMP accumulation at 510 nM after 2 hrs by AlphaScreen assay relative to control. The arrangement: scale not given: the % may be the effect or the level left. The procedure, abridged:
as §3

Test [12] shares this target. In words: Agonist activity at mouse melanocortin receptor 5 expressed in HEK293 cells assessed as increase in cAMP accumulation at 100 uM after 2 hrs by AlphaScreen assay relative to control. The method in brief:
as §1

In test [13] the target is Melanocortin receptor 3 (Mus musculus) (UniProt P33033). In words: Agonist activity at mouse melanocortin receptor 3 expressed in HEK293 cells assessed as increase in cAMP accumulation at 100 uM after 2 hrs by AlphaScreen assay relative to control. The procedure, abridged:
as §1

For test [14], the target named is Melanocortin receptor 4 (Mus musculus) (UniProt P56450). The test is described as follows: Agonist activity at mouse melanocortin receptor 4 expressed in HEK293 cells assessed as increase in cAMP accumulation at 100 uM after 2 hrs by AlphaScreen assay. The method in brief:
as §1

Non-standard residues stand in square brackets, D forms with d. Residues, ends and D or L forms follow the SMILES beside them.

Sequence of Melanocortin receptor 5 (P41149 whole entry): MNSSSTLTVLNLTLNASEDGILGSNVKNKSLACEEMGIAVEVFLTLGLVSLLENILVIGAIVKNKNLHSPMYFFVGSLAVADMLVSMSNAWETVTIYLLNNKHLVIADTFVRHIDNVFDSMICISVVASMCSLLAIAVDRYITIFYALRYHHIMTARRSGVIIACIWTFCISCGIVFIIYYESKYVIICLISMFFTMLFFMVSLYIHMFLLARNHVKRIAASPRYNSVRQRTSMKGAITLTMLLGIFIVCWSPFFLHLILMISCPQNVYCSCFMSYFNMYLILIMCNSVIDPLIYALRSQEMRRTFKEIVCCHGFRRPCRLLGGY
Sequence of Melanocortin receptor 5 (Mus musculus) (P41149 whole entry): as above
Sequence of Melanocyte-stimulating hormone receptor (Mus musculus) (Q01727 whole entry, looked up): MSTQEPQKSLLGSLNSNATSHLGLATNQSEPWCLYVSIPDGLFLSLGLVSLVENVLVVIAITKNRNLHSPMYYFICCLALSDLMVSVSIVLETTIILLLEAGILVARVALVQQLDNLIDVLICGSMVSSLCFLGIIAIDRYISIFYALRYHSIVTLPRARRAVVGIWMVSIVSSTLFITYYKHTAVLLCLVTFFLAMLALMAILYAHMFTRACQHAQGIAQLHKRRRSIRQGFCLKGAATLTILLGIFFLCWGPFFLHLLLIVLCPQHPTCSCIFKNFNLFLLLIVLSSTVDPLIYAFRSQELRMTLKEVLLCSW
Sequence of Melanocyte-stimulating hormone receptor (Q01727 whole entry): as the sequence (Q01727 whole entry, looked up) above
Sequence of Melanocortin receptor 3 (Mus musculus) (P33033 whole entry): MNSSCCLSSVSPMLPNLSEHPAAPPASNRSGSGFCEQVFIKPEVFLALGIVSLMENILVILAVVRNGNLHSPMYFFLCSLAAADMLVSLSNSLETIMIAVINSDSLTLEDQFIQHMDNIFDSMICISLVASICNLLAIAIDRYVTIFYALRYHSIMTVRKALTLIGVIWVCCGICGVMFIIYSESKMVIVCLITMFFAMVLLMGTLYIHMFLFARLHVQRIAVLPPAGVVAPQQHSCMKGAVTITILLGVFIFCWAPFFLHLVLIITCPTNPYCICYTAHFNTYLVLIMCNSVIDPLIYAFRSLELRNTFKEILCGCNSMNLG
T2 sequence (P33033 whole entry): as above
T1 sequence (P56450 whole entry): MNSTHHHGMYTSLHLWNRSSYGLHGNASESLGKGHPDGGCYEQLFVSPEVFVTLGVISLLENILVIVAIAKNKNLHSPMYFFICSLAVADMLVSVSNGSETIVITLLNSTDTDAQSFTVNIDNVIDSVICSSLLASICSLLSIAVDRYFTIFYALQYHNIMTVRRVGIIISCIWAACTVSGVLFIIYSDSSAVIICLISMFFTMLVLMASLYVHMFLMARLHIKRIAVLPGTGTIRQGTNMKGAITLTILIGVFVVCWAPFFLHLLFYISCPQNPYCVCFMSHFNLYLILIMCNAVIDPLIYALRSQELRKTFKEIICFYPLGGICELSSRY
Sequence of Melanocortin receptor 4 (Mus musculus) (P56450 whole entry): as above

`N=C(N)NCCC[C@@H]1NC(=O)[C@@H]2CCCN2C(=O)[C@H]2CCCN2C(=O)[C@H](Cc2ccccc2)NC(=O)[C@H](CC(=O)O)NC(=O)[C@H](CC(N)=O)NC(=O)[C@H](Cc2ccccc2)NC(=O)[C@H](Cc2ccccc2)NC1=O` (cyclo(RFFNDF[dP]P)): the EC50 in test [1] and in test [5] was greater than 100 µM each time. Also, the Activity in test [2] amounted to 65%; in [4], 25%. In addition, the Kb in test [3] and in test [6] was greater than 3.16 µM each time.
`N=C(N)NCCC[C@@H]1NC(=O)[C@@H]2CCCN2C(=O)[C@H]2CCCN2C(=O)[C@H](Cc2ccccc2)NC(=O)[C@H](CCC(=O)O)NC(=O)[C@H](CC(N)=O)NC(=O)[C@H](Cc2ccccc2)NC(=O)[C@H](Cc2ccccc2)NC1=O` (cyclo(RFFNEF[dP]P)): the half-maximal effective concentration (EC50) in test [7], in test [1] and in [5] was greater than 100 µM in each case. Moreover, in [2], the Activity was 60%. The Kb in test [3] and in [6] was greater than 3.16 µM each time.
On to `CC(C)C[C@@H]1NC(=O)[C@H](Cc2ccccc2)NC(=O)[C@H](Cc2ccccc2)NC(=O)[C@H](CCCNC(=N)N)NC(=O)[C@@H]2CCCN2C(=O)[C@H]2CCCN2C(=O)[C@H](Cc2ccccc2)NC(=O)[C@H](C)NC1=O` (cyclo(RFFLAF[dP]P)), for which the half-maximal effective concentration (EC50) in test [1], in test [5] and in test [8] was greater than 100 µM each time. Also, the Kb was 2 µM in test [3] and 0.0457 µM in test [6]. Besides, in test [9], the Activity was 20%.
Turning to `C[C@@H]1NC(=O)[C@H](Cc2c[nH]cn2)NC(=O)[C@H](Cc2ccccc2)NC(=O)[C@H](Cc2ccccc2)NC(=O)[C@H](CCCNC(=N)N)NC(=O)[C@@H]2CCCN2C(=O)[C@H]2CCCN2C(=O)[C@H](Cc2ccccc2)NC1=O`, the Activity in test [10] amounted to 15%. The concentration for a half-maximal effect (EC50) in [1], in [5] and in [8] was greater than 100 µM in each case. Moreover, the Kb in test [3] was 0.347 µM.
In the case of `C[C@@H]1NC(=O)[C@H](CC(=O)O)NC(=O)[C@H](Cc2ccccc2)NC(=O)[C@H](Cc2ccccc2)NC(=O)[C@H](CCCNC(=N)N)NC(=O)[C@@H]2CCCN2C(=O)[C@H]2CCCN2C(=O)[C@H](Cc2ccccc2)NC1=O`, the EC50 in test [1], in test [5] and in test [8] was greater than 100 µM in each case. Also, the Kb in [3] was greater than 3.16 µM; in test [6], 0.162 µM. Moreover, in [4], the Activity amounted to 25%.
As for `CC(C)[C@@H]1NC(=O)[C@H](Cc2ccccc2)NC(=O)[C@H](Cc2ccccc2)NC(=O)[C@H](CCCNC(=N)N)NC(=O)[C@@H]2CCCN2C(=O)[C@H]2CCCN2C(=O)[C@H](Cc2ccccc2)NC(=O)[C@H](C)NC1=O`, the EC50 in test [1] and in [5] was greater than 100 µM each time. The values for the Activity in test [11] and in [2] were 25% and 55%, respectively. Also, the Kb in test [3] was greater than 3.16 µM; in test [6] it was 1.26 µM.
`N=C(N)NCCC[C@@H]1NC(=O)[C@@H]2CCCN2C(=O)[C@H]2CCCN2C(=O)[C@H](Cc2ccccc2)NC(=O)[C@H](CCCCN)NC(=O)[C@H](CC(N)=O)NC(=O)[C@H](Cc2ccccc2)NC(=O)[C@H](Cc2ccccc2)NC1=O`: the figures for the Activity in test [12], in test [2] and in test [13] were 45%, 60% and 45%, respectively. Further, in test [1], the EC50 was greater than 100 µM. For the same compound, the Kb in test [3] is greater than 3.16 µM; in test [6], 0.776 µM.
As to `C[C@@H]1NC(=O)[C@@H](CN)NC(=O)[C@H](Cc2ccccc2)NC(=O)[C@H](Cc2ccccc2)NC(=O)[C@H](CCCNC(=N)N)NC(=O)[C@@H]2CCCN2C(=O)[C@H]2CCCN2C(=O)[C@H](Cc2ccccc2)NC1=O`, the Kb in test [3] is 0.2 µM. Besides, the half-maximal effective concentration (EC50) in test [5] and in test [8] was greater than 100 µM each time. Besides, the Activity in test [9] came out at 10%.
Take `CCCC[C@@H]1NC(=O)[C@H](Cc2ccccc2)NC(=O)[C@H](Cc2ccccc2)NC(=O)[C@H](CCCNC(=N)N)NC(=O)[C@@H]2CCCN2C(=O)[C@H]2CCCN2C(=O)[C@H](Cc2ccccc2)NC(=O)[C@H](C)NC1=O`: the half-maximal effective concentration (EC50) in test [7], in test [1], in [5] and in test [8] was greater than 100 µM each time. In addition, the Kb was greater than 3.16 µM in test [3] and 0.126 µM in test [6].
`CC[C@@H]1NC(=O)[C@H](Cc2ccccc2)NC(=O)[C@H](Cc2ccccc2)NC(=O)[C@H](CCCNC(=N)N)NC(=O)[C@@H]2CCCN2C(=O)[C@H]2CCCN2C(=O)[C@H](Cc2ccccc2)NC(=O)[C@H](C)NC1=O`: the half-maximal effective concentration (EC50) in test [1] and in test [8] was greater than 100 µM each time.
Regarding `N=C(N)NCCC[C@@H]1NC(=O)[C@@H]2CCCN2C(=O)[C@H]2CCCN2C(=O)[C@H](Cc2ccccc2)NC(=O)[C@H](Cc2ccccc2)NC(=O)[C@H](CC(N)=O)NC(=O)[C@H](Cc2ccccc2)NC(=O)[C@H](Cc2ccccc2)NC1=O`, the Activity in [14] was 35%; in test [12], 25%; in [2] it was 70%; in test [13] it was 35%. Further, the Kb is 1.91 µM in test [3] and 1.95 µM in test [6].
`C[C@@H]1NC(=O)[C@H](Cc2ccccc2)NC(=O)[C@H](Cc2ccccc2)NC(=O)[C@H](Cc2ccccc2)NC(=O)[C@H](CCCNC(=N)N)NC(=O)[C@@H]2CCCN2C(=O)[C@H]2CCCN2C(=O)[C@H](Cc2ccccc2)NC1=O`: the concentration giving a half-maximal response (EC50) in test [7], in test [1], in test [5] and in [8] was greater than 100 µM in each case. Besides, the Kb in [3] is greater than 3.16 µM; in test [6], 0.234 µM.
For `N=C(N)NCCC[C@@H]1NC(=O)[C@@H]2CCCN2C(=O)[C@H]2CCCN2C(=O)[C@H](Cc2ccccc2)NC(=O)CNC(=O)[C@H](CC(N)=O)NC(=O)[C@H](Cc2ccccc2)NC(=O)[C@H](Cc2ccccc2)NC1=O` (cyclo(RFFNGF[dP]P)), the half-maximal effective concentration (EC50) in test [1], in test [5] and in test [8] was greater than 100 µM in each case. In addition, the Kb is greater than 3.16 µM in test [3] and 0.794 µM in test [6]. Further, the Activity in test [4] is 35%.
Turning to `CC(C)C[C@@H]1NC(=O)[C@H](CC(N)=O)NC(=O)[C@H](Cc2ccccc2)NC(=O)[C@H](Cc2ccccc2)NC(=O)[C@H](CCCNC(=N)N)NC(=O)[C@@H]2CCCN2C(=O)[C@H]2CCCN2C(=O)[C@H](Cc2ccccc2)NC1=O`, the Activity in test [14] is 25%; in [2] it was 80%; in [13] it was 25%. Moreover, in [7], the concentration giving a half-maximal response (EC50) is greater than 100 µM. Besides, the Kb in test [3] was greater than 3.16 µM; in [6] it was 0.661 µM.
For the compound `C[C@@H]1NC(=O)[C@H](CC(N)=O)NC(=O)[C@H](Cc2ccccc2)NC(=O)[C@H](Cc2ccccc2)NC(=O)[C@H](CCCNC(=N)N)NC(=O)[C@@H]2CCCN2C(=O)[C@H]2CCCN2C(=O)[C@H](C)NC1=O` (cyclo(RFFNAA[dP]P)), the EC50 in test [1], in test [5] and in test [8] was greater than 100 µM each time. The Kb in test [3] is 0.794 µM; in test [6] it was 0.00692 µM. For the same compound, the Activity in test [4] worked out at 25%.
On to `N=C(N)NCCC[C@@H]1NC(=O)[C@@H]2CCCN2C(=O)[C@H]2CCCN2C(=O)[C@H](Cc2ccccc2)NC(=O)[C@H](CO)NC(=O)[C@H](CC(N)=O)NC(=O)[C@H](Cc2ccccc2)NC(=O)[C@H](Cc2ccccc2)NC1=O` (cyclo(RFFNSF[dP]P)), for which the EC50 in [1], in test [5] and in test [8] was greater than 100 µM in each case. Also, the figures for the Kb in test [3] and in [6] were 0.631 µM and 0.00631 µM, respectively. In addition, in test [4], the Activity was 30%.
